This passage reports inhibition results from PubChem BioAssay AID652163 (Broad Institute, 2013).

Where “and” joins values, the source holds several entries; their conditions need not be identical. Equal values may be shown once. Hit rate of the full screen: of about 360,000 compounds, about 500 (0.14%) were called active.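 Rule for the calls: active = mean inhibition of at least 70% across replicates, with every replicate also reaching that level; inconclusive = mean inhibition reaches 70% but some replicates fall short; inactive = mean inhibition below 70%.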 What follows is part of a selection rich in actives, with near analogues and random picks from the rest. Some compounds were tested as several samples or in several runs, with calls that do not always agree.

Chain of Protein S100-A4 (Homo sapiens) (P26447 whole entry, looked up): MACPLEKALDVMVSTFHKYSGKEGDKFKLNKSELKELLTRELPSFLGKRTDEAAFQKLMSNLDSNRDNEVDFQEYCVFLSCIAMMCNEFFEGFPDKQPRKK

The experiment has as its target Protein S100-A4 (Homo sapiens) (UniProt P26447). Put plainly: human S100A4 protein-peptide interaction blockers – biochemical, fluorescence polarization, TAMRA-MyoIIA peptide, primary screen (AID 652163). The following applies: at 10.7 µM, stronger effect = higher value. The method, boiled down:
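Material: S100A4 monomer protein | Medium: HEPES pH 7.2 with CaCl2, KCl, NaCl, DTT, Triton | Reagent: Labelled myosin peptide probe, 5 nM | Doses: One dose per compound | Times: 5 min incubation before reading | Benchmarks: Neutral control DMSO, positive control TFP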
As for `CO[C@@H]1CN(C)C(=O)c2ccc(NS(=O)(=O)c3cccc(F)c3)cc2OC[C@H](C)N(C(=O)Cc2cccnc2)C[C@@H]1C`, the inhibition (usually the relative decrease from the control value, in per cent) is 0.669% (inactive).

For `CCC(=O)N1C[C@H](C)[C@H](OC)CN(C)C(=O)c2ccc(NC(=O)Nc3cccc(F)c3)cc2OC[C@@H]1C`, the inhibition was -17.6% (inactive).

Regarding `C[C@H]1CN([C@@H](C)CO)C(=O)CCCn2cc(nn2)CO[C@@H]1CN(C)S(=O)(=O)c1cccs1`, the inhibition is 1.44% (inactive) and -0.084% (inactive).

Take `CCCNC(=O)Nc1ccc2c(c1)OC[C@H](C)N(C(=O)C1CCC1)C[C@H](C)[C@@H](OC)CN(C)C2=O`: the inhibition is -7.21% (inactive).

For the molecule `CCCN(C)C[C@@H]1Oc2cc(C#Cc3ccc(F)cc3)ccc2S(=O)(=O)N([C@H](C)CO)C[C@H]1C`, the inhibition is -10.2% (inactive).

With `Cc1ccc(S(=O)(=O)N[C@@H]2CC[C@@H](CCn3cc(C4CC4)nn3)O[C@@H]2CO)cc1`, the inhibition is 1.11% (inactive).

Turning to `CO[C@H]1CN(C)C(=O)c2ccc(NC(C)=O)cc2OC[C@H](C)N(C(=O)c2ccccc2)C[C@H]1C`, the inhibition was -4.17% (inactive).

With `Nc1ncnc2c1ncn2C1OC(CO)CC1O` (configuration not stated), the inhibition is 0.763% (inactive).

On to `CO[C@@H]1CN(C)C(=O)c2cc(NC(=O)C3CC3)ccc2OC[C@H](C)N(C(=O)CN(C)C)C[C@H]1C`, for which the inhibition was -3.57% (inactive).

For the molecule `O=C(C[C@@H]1C[C@H]2c3cc(NS(=O)(=O)c4ccc(F)cc4)ccc3O[C@H]2[C@@H](CO)O1)NCc1ccccc1F`, the inhibition was -3.71% (inactive).

In the case of `O=C(C[C@@H]1C=C[C@@H](NS(=O)(=O)c2ccccc2)[C@H](CO)O1)N1CCN(c2ccccc2)CC1`, the inhibition was 8.62% (inactive).

As to `COc1ccc2c3c([nH]c2c1)[C@@H](CO)N(C(=O)c1cccc(F)c1)CC31CN(C(C)=O)C1`, the inhibition is -5.37% (inactive).

On to `C[C@@H]1CN([C@H](C)CO)C(=O)c2cccc(NC(=O)C3CCCCC3)c2O[C@@H]1CN(C)C(=O)NC1CCCCC1`, for which the inhibition is 1.54% (inactive).

`C[C@@H]1CN([C@H](C)CO)C(=O)Cc2cc(NS(=O)(=O)c3ccc(Cl)cc3)ccc2O[C@@H]1CN(C)C`: the inhibition was -3.76% (inactive).

Regarding `C[C@@H]1CN([C@@H](C)CO)C(=O)c2cc(NS(=O)(=O)c3cn(C)cn3)ccc2O[C@@H]1CN(C)C(=O)NC1CCCCC1`, the inhibition is 12.5% (inactive).

Consider `COCC(=O)N1CC(=O)N2[C@H](CO)[C@@H](c3ccc(C#CC4CCCCC4)cc3)[C@@H]2C1`, for which the inhibition was -8.44% (inactive).

Regarding `CO[C@@H]1CN(C)C(=O)c2cc(NC(=O)c3cc(C)on3)ccc2OC[C@@H](C)N(C(C)=O)C[C@@H]1C`, the inhibition was -1.83% (inactive).

Consider `CNC[C@@H]1Oc2ncc(-c3ccc(F)cc3)cc2C(=O)N([C@H](C)CO)C[C@@H]1C`, for which the inhibition is 6.49% (inactive).

In the case of `C[C@H](O)C#Cc1ccc2c(c1)O[C@H](CN(C)Cc1ccccn1)[C@H](C)CN([C@H](C)CO)S2(=O)=O`, the inhibition is -12.6% (inactive).

Consider `CCCN1[C@H](C(=O)N2CCCCC2)[C@@H](CO)[C@@H]2Cn3c(ccc(-c4ccccc4F)c3=O)[C@@H]21`, for which the inhibition is 89.8% (active).

Turning to `CCCC#Cc1ccc([C@H]2[C@@H](CO)N3C(=O)CN(C(=O)c4ccncc4)C[C@@H]23)cc1`, the inhibition was -18.5% (inactive).

Take `COC(=O)c1cc2c(c3c4ccccc4n(S(=O)(=O)c4cccc(C)c4)c13)C(=O)N(Cc1ccccc1)C2`: the inhibition was -0.199% (inactive).

As for `C[C@H]1CN([C@@H](C)CO)C(=O)c2cccc(NC(=O)c3cnccn3)c2O[C@H]1CN(C)S(=O)(=O)c1cn(C)cn1`, the inhibition was 2.47% (inactive).

With `C[C@@H]1CN([C@H](C)CO)C(=O)c2cccc(NC(=O)c3ccncc3)c2O[C@@H]1CN(C)C`, the inhibition is 111% (active).

Turning to `CCOc1ccc(N(CC(=O)NCCc2ccc(F)cc2)S(=O)(=O)c2ccccc2)cc1`, the inhibition is -1.04% (inactive).

Turning to `COc1ccc2c3c([nH]c2c1)[C@H](CO)N(C(=O)Nc1cccc(F)c1)CC31CCN(S(=O)(=O)c2ccccc2)CC1`, the inhibition is -4.14% (inactive).

For the molecule `C[C@H](CO)N1C[C@H](C)[C@@H](CN(C)C(=O)NC2CCCCC2)Oc2ccc(NC(=O)c3ccncc3)cc2CC1=O`, the inhibition was 5.06% (inactive).

As to `C[C@H]1CN([C@@H](C)CO)C(=O)c2cccc(NC(=O)Nc3ccc(C(F)(F)F)cc3)c2O[C@H]1CN(C)CC1CCCCC1`, the inhibition was 0.766% (inactive).

Consider `C[C@@H]1CN([C@H](C)CO)C(=O)CCCn2cc(nn2)CO[C@H]1CN(C)S(C)(=O)=O`, for which the inhibition is -42.7% (inactive) and 116% (active) and -0.12% (inactive).

As for `NCC[C@H]1CC[C@H](NC(=O)C2CC2)[C@@H](CO)O1`, the inhibition is 4.1% (inactive).

Regarding `Cc1noc(C)c1S(=O)(=O)Nc1ccc2c(c1)C(=O)N([C@@H](C)CO)C[C@@H](C)[C@@H](CN(C)S(=O)(=O)c1ccccc1)OCCCC[C@H](C)O2`, the inhibition is -42.8% (inactive).

As to `Cc1noc(C)c1NC(=O)Nc1ccc2c(c1)C(=O)N([C@H](C)CO)C[C@@H](C)[C@H](CN(C)S(=O)(=O)c1ccc(Cl)cc1)OCCCC[C@H](C)O2`, the inhibition is -9.02% (inactive).

For the molecule `CCCNC(=O)N[C@@H]1C=C[C@H](CC(=O)NC2CCC2)O[C@H]1CO`, the inhibition is 10% (inactive).

For the molecule `CNS(=O)(=O)c1ccc2c(c1)[nH]c(=S)n2C`, the inhibition is 82.4% (active).

With `C[C@H]1CCCCO[C@@H](CN(C)C(=O)C2CCCCC2)[C@@H](C)CN([C@@H](C)CO)C(=O)c2cc(NS(=O)(=O)c3cccs3)ccc2O1`, the inhibition is -3.65% (inactive).

For `C[C@H]1CN([C@@H](C)CO)C(=O)CCCn2cc(nn2)CO[C@H]1CN(C)S(=O)(=O)c1ccc2ccccc2c1`, the inhibition was 1.04% (inactive).

On to `C[C@@H]1CN([C@@H](C)CO)C(=O)Cc2cc(NC(=O)Cc3ccccc3)ccc2O[C@@H]1CN(C)C(=O)Nc1ccc2c(c1)OCO2`, for which the inhibition is -20.2% (inactive).

`CNC(=O)C[C@H]1CC[C@@H]2[C@H](COc3ccc(NC(=O)Nc4ccc(F)c(F)c4)cc3C(=O)N2C)O1`: the inhibition was -1.52% (inactive).

`C[C@H]1CN([C@@H](C)CO)C(=O)c2cccc(NC(=O)c3ccncc3)c2O[C@@H]1CN(C)C`: the inhibition is 1.35% (inactive).

As to `CCCNC(=O)N1[C@@H]2CN(C)c3ccccc3[C@@H]2[C@@H]1CO`, the inhibition is 7.1% (inactive).

With `CC=Cc1ccc2n(c1=O)C[C@H]1[C@H](CO)[C@@H](C(=O)NCCc3cn(C)cn3)[C@@H]2N1C(=O)CC` (mixture of isomers), the inhibition was -3.21% (inactive).

For `Cc1noc(C)c1S(=O)(=O)N(C)C[C@@H]1OCCCC[C@H](C)Oc2ccc(NC(=O)NC3CCCCC3)cc2C(=O)N([C@@H](C)CO)C[C@H]1C`, the inhibition is -8.81% (inactive).

Consider `CN(C)C(=O)[C@@H]1[C@@H](CO)[C@@H]2Cn3c(ccc(C4=CCCC4)c3=O)[C@H]1N2Cc1ccccn1`, for which the inhibition is 6.14% (inactive).

Turning to `COc1ccc(CN(C)C[C@H]2Oc3c(NS(=O)(=O)c4ccc(C)cc4)cccc3C(=O)N([C@@H](C)CO)C[C@@H]2C)cc1`, the inhibition was -5.34% (inactive).

Take `C[C@@H]1CN([C@H](C)CO)C(=O)c2cc(NC(=O)c3ccncc3)ccc2O[C@H]1CN(C)Cc1ccc(Oc2ccccc2)cc1`: the inhibition is 1.42% (inactive).

In the case of `C[C@@H]1CCCCO[C@@H](CN(C)C(=O)Cc2ccccc2)[C@H](C)CN([C@@H](C)CO)C(=O)c2cc(NC(=O)Nc3ccc4c(c3)OCO4)ccc2O1`, the inhibition is 121% (active).

With `CC(C)NC(=O)N(C)C[C@H]1Oc2ncc(-c3ccc(C(=O)N(C)C)cc3)cc2C(=O)N([C@H](C)CO)C[C@H]1C`, the inhibition was -3.24% (inactive).

As for `COCC#Cc1ccc([C@@H]2[C@H]3CN(C(=O)C4CCOCC4)CC(=O)N3[C@H]2CO)cc1`, the inhibition is 10.1% (inactive).

With `O=C([C@H]1N[C@H]2c3ccc(-c4ccccc4)c(=O)n3C[C@H]2[C@@H]1CO)N1CCOCC1`, the inhibition was -1.77% (inactive).

On to `COC(=O)c1c(NC(=O)C2CC(C)=C(C)CC2C(=O)O)sc2c1CCCCC2` (configuration not stated), for which the inhibition is -3.38% (inactive).

`CN1c2ccc(-c3cccc(F)c3)cc2[C@H]2[C@H](CCN2C(=O)c2cccc(F)c2)[C@H]1CO`: the inhibition is -3.81% (inactive).

`COc1ccccc1-c1cnc2c(c1)C(=O)N([C@@H](C)CO)C[C@H](C)[C@H](CN(C)CC1CCOCC1)O2`: the inhibition was -4.73% (inactive).

For the molecule `C[C@@H]1CN([C@@H](C)CO)C(=O)Cc2cc(NC(=O)Nc3cccc4ccccc34)ccc2O[C@H]1CN(C)CC1CCCCC1`, the inhibition is 8.63% (inactive).

Turning to `COc1cccc(CC2(CO)CCCN(CC3=Cc4cc(OC)ccc4OC3)C2)c1` (configuration not stated), the inhibition is -14.5% (inactive).

Consider `C[C@H](CO)N1C[C@H](C)[C@@H](CN(C)C(=O)Nc2ccccc2)Oc2ncc(C3=CCCC3)cc2C1=O`, for which the inhibition is 2.15% (inactive).

Take `O=C(Nc1nccs1)[C@@H]1[C@@H](CO)[C@@H]2Cn3c(ccc(-c4cccnc4)c3=O)[C@@H]2N1CC1CC1`: the inhibition is 5.29% (inactive).

For the molecule `CO[C@H]1CN(C)C(=O)c2ccc(NC(=O)c3nc4ccccc4s3)cc2OC[C@H](C)N(Cc2cccnc2)C[C@@H]1C`, the inhibition was -1.61% (inactive).

In the case of `COc1ccccc1NC(=O)N[C@H]1CC[C@H](CCNS(=O)(=O)c2ccc(Cl)cc2)O[C@H]1CO`, the inhibition is 107% (active).

With `C[C@@H]1CN([C@@H](C)CO)C(=O)c2cc(NS(C)(=O)=O)ccc2O[C@@H]1CN(C)C(=O)Nc1ccccc1`, the inhibition was -7.83% (inactive).

As for `COCC#Cc1cnc2c(c1)C(=O)N([C@H](C)CO)C[C@@H](C)[C@@H](CN(C)C(=O)Nc1cccc(F)c1)O2`, the inhibition was -1.97% (inactive).

For the molecule `N#C[C@@H]1[C@@H](c2ccccc2)[C@@H](CO)N1C(=O)c1cc(Cl)cc(Cl)c1`, the inhibition is 3% (inactive).

In the case of `CCC(=O)Nc1ccc2c(c1)C(=O)N(C)C[C@H](OC)[C@@H](C)CN(C(=O)c1cnccn1)[C@@H](C)CO2`, the inhibition was 10.3% (inactive).
